Results from ChEMBL document CHEMBL1140994, “Ranking the selectivity of PubChem screening hits by activity-based protein profiling: MMP13 as a case study” (Bioorg Med Chem, 2009).
pIC50: −log10 of the molar value. The source made the active and inactive calls. No cut-off for these calls is given here.

Columns and labels:
[1] = target: Endoplasmic reticulum aminopeptidase 1 (Homo sapiens) (UniProt Q9NZ08); test: Inhibition of human recombinant PILS-AP at 200 uM by HxBPyne probe-based competitive activity based protein profiling assay in presence of 5 uM HxBpane competitor
Summary of the method: (§1)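 Recombinant enzyme at 0.5 μM final in mouse liver soluble proteome (1 mg protein/mL in PBS). HxBPyne probe cocktail 0.5 μM total final, with inhibitor 200 μM or DMSO. Preincubated 30 min on ice, then UV 365 nm for 1 h on ice. Rhodamine-azide click chemistry, 1 h RT in dark. SDS-PAGE with in-gel fluorescence; band intensity given as % of DMSO control.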

[2] = target: Matrix metalloproteinase-24 (Homo sapiens) (UniProt Q9Y5R2); test: Inhibition of human recombinant MMP24 at 200 uM by HxBPyne probe-based competitive activity based protein profiling assay in presence of 5 uM HxBpane competitor; summary of the method: as §1
[3] = target: Stromelysin-2 (Homo sapiens) (UniProt P09238); test: Inhibition of human recombinant MMP10 at 200 uM by HxBPyne probe-based competitive activity based protein profiling assay in presence of 5 uM HxBpane competitor; summary of the method: as §1
[4] = target: Endoplasmic reticulum aminopeptidase 2 (Homo sapiens) (UniProt Q6P179); test: Inhibition of human recombinant L-RAP at 200 uM by HxBPyne probe-based competitive activity based protein profiling assay in presence of 5 uM HxBpane competitor; summary of the method: as §1
[5] = target: 72 kDa type IV collagenase (Homo sapiens) (UniProt P08253); test: Inhibition of human recombinant MMP2 at 200 uM by HxBPyne probe-based competitive activity based protein profiling assay in presence of 5 uM HxBpane competitor; summary of the method: as §1
[6] = target: Matrix metalloproteinase-15 (Homo sapiens) (UniProt P51511); test: Inhibition of human recombinant MMP15 at 200 uM by HxBPyne probe-based competitive activity based protein profiling assay in presence of 5 uM HxBpane competitor; summary of the method: as §1
[7] = target: T1, A disintegrin and metalloproteinase with thrombospondin motifs 5 (Homo sapiens) (UniProt Q9UNA0); test: Inhibition of human recombinant ADAMTS5 at 200 uM by HxBPyne probe-based competitive activity based protein profiling assay in presence of 5 uM HxBpane competitor; summary of the method: as §1
T1 sequence (whole entry): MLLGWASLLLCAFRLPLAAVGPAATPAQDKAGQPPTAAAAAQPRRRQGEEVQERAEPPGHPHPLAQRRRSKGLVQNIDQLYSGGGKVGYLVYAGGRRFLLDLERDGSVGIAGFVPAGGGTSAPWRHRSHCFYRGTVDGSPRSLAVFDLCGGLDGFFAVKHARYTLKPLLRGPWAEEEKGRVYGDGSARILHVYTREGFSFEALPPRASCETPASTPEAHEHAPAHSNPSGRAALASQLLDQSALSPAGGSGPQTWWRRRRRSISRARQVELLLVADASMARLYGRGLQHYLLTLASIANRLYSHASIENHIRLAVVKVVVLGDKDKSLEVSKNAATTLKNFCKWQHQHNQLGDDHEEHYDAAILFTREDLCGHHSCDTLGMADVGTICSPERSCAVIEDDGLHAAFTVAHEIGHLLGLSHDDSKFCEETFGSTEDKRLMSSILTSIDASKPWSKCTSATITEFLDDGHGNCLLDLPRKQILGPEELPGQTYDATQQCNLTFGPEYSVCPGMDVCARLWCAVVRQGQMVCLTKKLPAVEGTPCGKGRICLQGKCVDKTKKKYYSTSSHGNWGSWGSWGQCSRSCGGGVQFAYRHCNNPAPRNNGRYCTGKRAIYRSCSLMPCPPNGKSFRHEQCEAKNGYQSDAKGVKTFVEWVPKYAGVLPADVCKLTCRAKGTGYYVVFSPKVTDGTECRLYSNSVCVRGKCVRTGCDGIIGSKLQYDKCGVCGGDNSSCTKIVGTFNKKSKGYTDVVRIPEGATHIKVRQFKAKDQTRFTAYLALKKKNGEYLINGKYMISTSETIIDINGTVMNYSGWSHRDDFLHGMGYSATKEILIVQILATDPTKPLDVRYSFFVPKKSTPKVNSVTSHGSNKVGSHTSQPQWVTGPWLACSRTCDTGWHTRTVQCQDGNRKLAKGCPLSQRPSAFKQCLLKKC

[8] = target: T2, Matrix metalloproteinase-9 (Homo sapiens, UniProt P14780); test: Inhibition of human recombinant MMP9 by fluorogenic substrate assay
Summary of the method: (§2)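 Enzyme (MMP8 6 nM, MMP9 2 nM, MMP13 1.5 nM final) preincubated with inhibitor 30 min in 50 mM HEPES pH 7.5, 10 mM CaCl2, 0.05% Brij-35, at RT. Mca-PLGL-Dpa-AR-NH2 added at 5 μM; fluorescence (ex 328/em 393 nm) read each minute for 10 min. Initial rates by linear least squares; IC50 from variable-slope sigmoidal fit. Triplicate; mean with 95% CI.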

Collagenase 3 [9] = target: T3, Collagenase 3 (Homo sapiens, UniProt P45452); test: Inhibition of human recombinant MMP13 by fluorogenic substrate assay
[10] = target: Matrix metalloproteinase-14 (Homo sapiens) (UniProt P50281); test: Inhibition of human recombinant MMP14 at 200 uM by HxBPyne probe-based competitive activity based protein profiling assay in presence of 5 uM HxBpane competitor; summary of the method: as §1
[11] = target: T2, Matrix metalloproteinase-9; test: Inhibition of human recombinant MMP9 at 200 uM by HxBP-Rh probe-based competitive activity based protein profiling assay in presence of 200 uM HxBP-alkyne
Summary of the method: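 Enzyme 0.5 μM final, in PBS (ADAMTS4, neprilysin) or in 1 mg/mL mouse liver soluble proteome (MMP9). HxBP-Rh probe 0.5 μM final with 200 μM inhibitor or DMSO. Preincubated 30 min on ice, UV 365 nm 1 h on ice. Deglycosylated with PNGase F, then SDS-PAGE with fluorescence scanning. Activity given relative to DMSO control.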

[12] = target: A disintegrin and metalloproteinase with thrombospondin motifs 1 (Homo sapiens) (UniProt Q9UHI8); test: Inhibition of human recombinant ADAMTS1 at 200 uM by HxBPyne probe-based competitive activity based protein profiling assay in presence of 5 uM HxBpane competitor; summary of the method: as §1
[13] = target: Methionine aminopeptidase 2 (Homo sapiens) (UniProt P50579); test: Inhibition of human recombinant METAP2 at 200 uM by HxBPyne probe-based competitive activity based protein profiling assay in presence of 200 uM HxBpane competitor
Summary of the method: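 Metalloprotease at 1.6 μM final in PBS, without liver proteome. HxBPyne probe cocktail 20 μM final, with inhibitor 200 μM or DMSO. Preincubated 30 min on ice, then irradiated 365 nm for 1 h on ice. Rhodamine-azide click chemistry, then SDS-PAGE and in-gel fluorescence scanning. Integrated band intensity expressed as % of DMSO control.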

Collagenase 3 [14] = target: T3, Collagenase 3; test: Inhibition of human recombinant MMP13 by HxBPyne probe-based competitive activity based protein profiling assay
Neutrophil collagenase = Neutrophil collagenase (Homo sapiens, UniProt P22894); test: Inhibition of human recombinant MMP8 by fluorogenic substrate assay; summary of the method: as §2
[15] = target: Disintegrin and metalloproteinase domain-containing protein 10 (Homo sapiens) (UniProt O14672); test: Inhibition of human recombinant ADAM10 at 200 uM by HxBPyne probe-based competitive activity based protein profiling assay in presence of 5 uM HxBpane competitor; summary of the method: as §1
Sequence of Disintegrin and metalloproteinase domain-containing protein 10 (Homo sapiens) (O14672 whole entry, the tested form may be a part): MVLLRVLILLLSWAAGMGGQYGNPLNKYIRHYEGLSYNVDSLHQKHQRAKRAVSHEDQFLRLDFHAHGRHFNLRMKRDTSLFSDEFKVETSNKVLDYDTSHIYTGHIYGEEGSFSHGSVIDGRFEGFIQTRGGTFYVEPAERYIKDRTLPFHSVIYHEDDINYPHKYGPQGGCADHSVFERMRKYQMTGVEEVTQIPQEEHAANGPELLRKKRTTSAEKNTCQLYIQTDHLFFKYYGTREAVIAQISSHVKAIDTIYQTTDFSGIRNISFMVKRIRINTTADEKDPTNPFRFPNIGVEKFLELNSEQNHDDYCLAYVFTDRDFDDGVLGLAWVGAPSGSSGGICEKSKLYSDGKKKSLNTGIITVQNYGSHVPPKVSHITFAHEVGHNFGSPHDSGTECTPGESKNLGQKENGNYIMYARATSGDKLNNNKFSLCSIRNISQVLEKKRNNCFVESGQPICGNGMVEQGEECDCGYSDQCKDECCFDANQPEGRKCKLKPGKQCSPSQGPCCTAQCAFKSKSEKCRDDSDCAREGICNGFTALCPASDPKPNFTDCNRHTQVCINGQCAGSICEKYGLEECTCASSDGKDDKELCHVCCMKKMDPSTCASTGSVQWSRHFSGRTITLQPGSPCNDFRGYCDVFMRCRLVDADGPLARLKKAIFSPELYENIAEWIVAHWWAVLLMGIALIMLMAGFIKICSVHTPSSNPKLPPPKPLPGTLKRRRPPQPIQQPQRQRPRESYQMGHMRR

T2 sequence (P14780 whole entry): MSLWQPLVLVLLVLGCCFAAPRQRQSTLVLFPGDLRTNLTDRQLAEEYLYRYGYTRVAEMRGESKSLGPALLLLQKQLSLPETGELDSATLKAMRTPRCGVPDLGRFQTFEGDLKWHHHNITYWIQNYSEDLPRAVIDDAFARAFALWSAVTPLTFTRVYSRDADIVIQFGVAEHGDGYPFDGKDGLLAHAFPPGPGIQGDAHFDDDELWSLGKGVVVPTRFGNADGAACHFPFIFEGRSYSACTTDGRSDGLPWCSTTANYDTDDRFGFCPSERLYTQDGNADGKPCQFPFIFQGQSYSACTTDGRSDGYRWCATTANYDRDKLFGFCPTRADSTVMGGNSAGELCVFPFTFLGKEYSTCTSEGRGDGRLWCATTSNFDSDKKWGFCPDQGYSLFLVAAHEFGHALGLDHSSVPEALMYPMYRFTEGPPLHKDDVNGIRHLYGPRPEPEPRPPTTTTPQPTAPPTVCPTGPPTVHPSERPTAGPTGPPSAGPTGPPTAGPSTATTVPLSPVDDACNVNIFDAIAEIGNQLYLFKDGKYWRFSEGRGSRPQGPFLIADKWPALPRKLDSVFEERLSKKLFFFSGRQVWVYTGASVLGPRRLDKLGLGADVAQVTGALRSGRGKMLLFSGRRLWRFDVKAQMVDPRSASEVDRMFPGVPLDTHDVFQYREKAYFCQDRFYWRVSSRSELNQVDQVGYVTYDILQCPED
Sequence of 72 kDa type IV collagenase (Homo sapiens) (P08253 110-660 limits assumed): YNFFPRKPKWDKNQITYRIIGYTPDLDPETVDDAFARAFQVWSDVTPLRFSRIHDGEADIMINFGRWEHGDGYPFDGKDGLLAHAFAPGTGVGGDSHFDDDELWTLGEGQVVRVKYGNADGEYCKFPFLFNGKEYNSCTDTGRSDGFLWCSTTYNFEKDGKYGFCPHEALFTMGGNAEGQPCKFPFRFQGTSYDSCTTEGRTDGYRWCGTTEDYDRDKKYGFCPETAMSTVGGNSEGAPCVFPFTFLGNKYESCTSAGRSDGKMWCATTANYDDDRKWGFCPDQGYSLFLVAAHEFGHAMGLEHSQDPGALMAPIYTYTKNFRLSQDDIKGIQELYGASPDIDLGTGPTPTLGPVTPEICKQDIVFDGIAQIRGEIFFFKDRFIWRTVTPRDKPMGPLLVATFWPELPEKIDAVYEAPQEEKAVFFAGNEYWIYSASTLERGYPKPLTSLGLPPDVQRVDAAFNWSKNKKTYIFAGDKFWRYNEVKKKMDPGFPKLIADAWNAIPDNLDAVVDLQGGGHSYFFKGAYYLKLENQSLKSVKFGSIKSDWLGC
Sequence of Stromelysin-2 (Homo sapiens) (P09238 99-476 limits assumed): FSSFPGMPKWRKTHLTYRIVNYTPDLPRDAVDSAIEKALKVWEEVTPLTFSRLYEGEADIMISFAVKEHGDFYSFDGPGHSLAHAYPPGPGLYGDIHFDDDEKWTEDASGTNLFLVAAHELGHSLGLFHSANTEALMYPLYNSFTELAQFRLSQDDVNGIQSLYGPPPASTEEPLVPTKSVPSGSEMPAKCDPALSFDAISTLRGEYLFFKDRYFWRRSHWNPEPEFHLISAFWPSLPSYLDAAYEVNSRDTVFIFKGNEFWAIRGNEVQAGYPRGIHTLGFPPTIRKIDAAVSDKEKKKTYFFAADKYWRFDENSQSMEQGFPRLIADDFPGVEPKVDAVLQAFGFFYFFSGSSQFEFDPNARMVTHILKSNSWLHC
Sequence of A disintegrin and metalloproteinase with thrombospondin motifs 1 (Homo sapiens) (Q9UHI8 whole entry): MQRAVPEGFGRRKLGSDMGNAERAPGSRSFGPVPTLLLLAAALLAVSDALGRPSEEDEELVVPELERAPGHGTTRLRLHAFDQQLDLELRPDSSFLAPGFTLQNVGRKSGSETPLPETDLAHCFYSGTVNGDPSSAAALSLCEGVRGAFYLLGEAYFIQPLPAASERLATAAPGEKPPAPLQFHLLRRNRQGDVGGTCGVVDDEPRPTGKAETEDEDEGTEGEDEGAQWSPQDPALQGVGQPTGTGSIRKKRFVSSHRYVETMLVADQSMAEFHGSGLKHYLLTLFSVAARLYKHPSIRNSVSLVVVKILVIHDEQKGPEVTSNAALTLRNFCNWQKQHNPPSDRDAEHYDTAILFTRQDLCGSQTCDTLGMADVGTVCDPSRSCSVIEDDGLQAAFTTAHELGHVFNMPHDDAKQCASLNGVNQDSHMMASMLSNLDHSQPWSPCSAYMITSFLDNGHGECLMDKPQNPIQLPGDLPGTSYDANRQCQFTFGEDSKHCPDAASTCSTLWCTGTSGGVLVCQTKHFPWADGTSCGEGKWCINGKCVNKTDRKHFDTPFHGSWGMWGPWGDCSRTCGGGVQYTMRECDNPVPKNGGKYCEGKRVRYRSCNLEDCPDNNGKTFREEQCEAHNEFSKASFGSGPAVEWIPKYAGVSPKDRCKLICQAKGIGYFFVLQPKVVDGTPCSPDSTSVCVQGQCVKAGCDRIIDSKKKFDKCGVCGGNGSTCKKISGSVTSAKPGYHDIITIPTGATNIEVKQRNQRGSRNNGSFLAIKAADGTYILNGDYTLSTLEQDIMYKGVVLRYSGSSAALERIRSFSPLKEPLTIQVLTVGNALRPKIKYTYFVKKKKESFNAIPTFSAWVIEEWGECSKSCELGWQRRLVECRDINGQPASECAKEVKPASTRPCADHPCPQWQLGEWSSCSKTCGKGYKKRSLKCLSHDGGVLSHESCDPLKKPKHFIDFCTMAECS
Sequence of Endoplasmic reticulum aminopeptidase 1 (Homo sapiens) (Q9NZ08 whole entry): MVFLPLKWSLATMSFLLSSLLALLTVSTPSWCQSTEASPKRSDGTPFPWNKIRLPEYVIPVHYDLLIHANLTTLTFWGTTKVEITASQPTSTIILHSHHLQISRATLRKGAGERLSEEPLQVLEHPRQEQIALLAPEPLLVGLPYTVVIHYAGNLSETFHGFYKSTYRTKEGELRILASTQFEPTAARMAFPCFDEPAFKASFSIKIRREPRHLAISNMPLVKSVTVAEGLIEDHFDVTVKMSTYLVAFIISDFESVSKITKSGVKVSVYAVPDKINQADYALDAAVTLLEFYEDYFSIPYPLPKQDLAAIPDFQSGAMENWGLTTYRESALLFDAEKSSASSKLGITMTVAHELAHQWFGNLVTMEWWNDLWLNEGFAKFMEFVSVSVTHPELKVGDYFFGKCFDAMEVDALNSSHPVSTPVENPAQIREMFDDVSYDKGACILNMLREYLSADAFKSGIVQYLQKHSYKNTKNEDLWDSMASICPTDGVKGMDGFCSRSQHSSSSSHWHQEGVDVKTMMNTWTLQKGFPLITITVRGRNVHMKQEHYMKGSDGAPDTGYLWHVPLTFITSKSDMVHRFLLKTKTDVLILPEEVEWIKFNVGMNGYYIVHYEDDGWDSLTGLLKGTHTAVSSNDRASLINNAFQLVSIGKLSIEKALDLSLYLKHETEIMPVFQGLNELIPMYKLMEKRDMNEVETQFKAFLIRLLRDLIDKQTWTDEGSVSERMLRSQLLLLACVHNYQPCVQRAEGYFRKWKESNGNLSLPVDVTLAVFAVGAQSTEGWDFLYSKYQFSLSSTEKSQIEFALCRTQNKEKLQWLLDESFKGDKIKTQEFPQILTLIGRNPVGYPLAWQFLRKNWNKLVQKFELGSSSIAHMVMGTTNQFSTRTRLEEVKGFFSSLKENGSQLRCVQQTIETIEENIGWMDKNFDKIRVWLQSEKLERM
Sequence of Neutrophil collagenase (P22894 whole entry, the tested form may be a part): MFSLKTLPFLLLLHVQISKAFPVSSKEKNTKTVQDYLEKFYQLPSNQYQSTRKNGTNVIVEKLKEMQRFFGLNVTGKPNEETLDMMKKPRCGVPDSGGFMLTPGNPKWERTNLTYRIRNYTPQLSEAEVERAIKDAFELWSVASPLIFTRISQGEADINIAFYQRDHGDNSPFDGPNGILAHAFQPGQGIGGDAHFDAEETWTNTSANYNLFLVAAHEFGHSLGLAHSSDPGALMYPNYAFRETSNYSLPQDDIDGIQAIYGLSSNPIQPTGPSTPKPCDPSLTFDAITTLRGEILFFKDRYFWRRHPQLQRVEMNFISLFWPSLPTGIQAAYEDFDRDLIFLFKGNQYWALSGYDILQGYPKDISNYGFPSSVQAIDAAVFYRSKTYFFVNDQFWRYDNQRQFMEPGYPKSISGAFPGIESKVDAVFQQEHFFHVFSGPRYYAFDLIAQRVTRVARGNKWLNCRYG

Compound	Activity [1]	Activity [2]	Activity [3]	Activity [4]	Activity [5]	Activity [6]	Activity [7]	pIC50 [8]	pIC50 (Collagenase 3 [9])	Activity [10]	Activity [11]	Activity [12]	Activity [13]	pIC50 (Collagenase 3 [14])	pIC50 (Neutrophil collagenase)	Activity [15]
COc1ccc(CSc2nc(C)cc(O)n2)cc1	inactive	inactive	inactive	inactive	inactive	inactive	inactive	< 4.00	5.80	inactive	inactive	inactive	inactive	4.70	< 4.00	inactive
Oc1nc(SCc2ccc(Cl)cc2)nc2c1CCC2	inactive	inactive	inactive	inactive	inactive	inactive	inactive	< 4.00	6.04	inactive	inactive	inactive	inactive	5.42	< 4.00	inactive
